Values after ≈ are worked out from the molar mass of the structure shown. Active and inactive are the calls of the source. The rule behind the calls is not given here.
What was measured:
Assay type in all cases: functional
Staphylococcus aureus [1] = test: microbe, parasite or virus in culture; settings: ATCC 9144, 24 h, read-out: IZ
Bacillus cereus [2] = test: Antimicrobial activity against Bacillus cereus ATCC 11778 at 100 ug/ml after 24 hrs by paper disk diffusion method; settings: ATCC 11778, 24 h, read-out: IZ
Escherichia coli [3] = test: microbe, parasite or virus in culture; settings: ATCC 25922, 24 h, read-out: IZ
Klebsiella pneumoniae [4] = test: microbe, parasite or virus in culture; settings: ATCC 11298, 24 h, read-out: IZ
Staphylococcus aureus [5] = test: microbe, parasite or virus in culture; settings: ATCC 9144, 24 h
Bacillus cereus [6] = test: microbe, parasite or virus in culture; settings: ATCC 11778, 24 h
Escherichia coli [7] = test: microbe, parasite or virus in culture; settings: ATCC 25922, 24 h
Klebsiella pneumoniae [8] = test: microbe, parasite or virus in culture; settings: ATCC 11298, 24 h
[9] = system: Radical scavenging activity; test: Antioxidant activity assessed as DPPH radical scavenging activity at 50 ug/ml
In short: (§1)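 Each test sample was mixed with 1 ml DPPH in methanol, incubated at 37 °C for 30 min, and read spectrophotometrically at 517 nm with a blank reading. Scavenging % was expressed as the absorbance decrease at 517 nm relative to DPPH solution without test sample.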

[10] = system: Radical scavenging activity; test: Antioxidant activity assessed as DPPH radical scavenging activity at 100 ug/ml
In short: as §1

[11] = system: Radical scavenging activity; test: Antioxidant activity assessed as DPPH radical scavenging activity at 200 ug/ml
In short: as §1

[12] = system: Radical scavenging activity; test: Antioxidant activity assessed as DPPH radical scavenging activity at 400 ug/ml
In short: as §1

[13] = system: Radical scavenging activity; test: Antioxidant activity assessed as DPPH radical scavenging activity
In short: as §1

[14] = Antioxidant activity assessed as ABTS radical scavenging activity at 50 ug/ml
In short: (§2)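 Test samples at 50, 100, 200 and 400 ug/ml were each mixed with 1 ml of freshly prepared ABTS radical cation solution, adjusted to absorbance 0.7–0.9 at 734 nm. Mixtures reacted 2 h in the dark, then absorbance was read at 734 nm against a blank. Scavenging % was taken as the absorbance decrease relative to ABTS solution without test sample.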

[15] = Antioxidant activity assessed as ABTS radical scavenging activity at 100 ug/ml
In short: as §2

[16] = Antioxidant activity assessed as ABTS radical scavenging activity at 200 ug/ml
In short: as §2

[17] = Antioxidant activity assessed as ABTS radical scavenging activity at 400 ug/ml
In short: as §2

[18] = Antioxidant activity assessed as ABTS radical scavenging activity
In short: as §2

MCF7 = test: Cytotoxicity against human MCF7 cells after 24 hrs by MTT assay; settings: MCF7, 24 h
In short: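 Exponentially growing cells plated at 10⁴ cells/well and allowed to attach, then exposed to test compounds or doxorubicin (dissolved in 0.1% DMSO, diluted in medium; range 1–100) for 24 h; controls received medium with 0.1% DMSO. MTT (1 mg/ml) added for 4 h at 37 °C, formazan dissolved in DMSO, absorbance read at 540 nm; % cytotoxicity calculated from blank-corrected absorbances versus control.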

Row | SMILES | zone of inhibition at 100 µg/mL (Staphylococcus aureus [1]) | zone of inhibition at 100 µg/mL (Bacillus cereus [2]) | zone of inhibition at 100 µg/mL (Escherichia coli [3]) | zone of inhibition at 100 µg/mL (Klebsiella pneumoniae [4]) | MIC (Staphylococcus aureus [5]) | MIC (Bacillus cereus [6]) | MIC (Escherichia coli [7]) | MIC (Klebsiella pneumoniae [8]) | Activity ([9]; at 50 µg/mL) | Activity ([10]; at 100 µg/mL) | Activity ([11]; at 200 µg/mL) | Activity ([12]; at 400 µg/mL) | IC50 [13] | Activity ([14]; at 50 µg/mL) | Activity ([15]; at 100 µg/mL) | Activity ([16]; at 200 µg/mL) | Activity ([17]; at 400 µg/mL) | GI50 (MCF7) | LC50 (concentration killing 50% of cells) (MCF7) | TGI (MCF7) | other results
1 | N#CC1=C(N)OC(c2c[nH]c3ccccc23)=C(C#N)C1c1cccc2ccccc12 (stereo not given) | 15 mm | 16 mm | 16 mm | 15 mm | 28.6 µg/mL (≈ 73.6 µM) | 26.2 µg/mL (≈ 67.5 µM) | 28 µg/mL (≈ 72.1 µM) | 33.2 µg/mL (≈ 85.5 µM) | 18.8% | 21.8% | 22.8% | 26.4% | 1599.62 µg/mL (≈ 4120 µM) | 4.7% | 6.8% | 7.7% | 10.4% | 18.2 µM | 80.2 µM | 33.9 µM | IC50 [18]: > 1000 µg/mL
2 | N#CC1=C(N)OC(c2c[nH]c3ccccc23)=C(C#N)C1c1ccc2ccccc2c1 (stereo not given) | 14 mm | 15 mm | 16 mm | 15 mm | 32.4 µg/mL (≈ 83.4 µM) | 23.3 µg/mL (≈ 60 µM) | 29.4 µg/mL (≈ 75.7 µM) | 30.5 µg/mL (≈ 78.5 µM) |  |  |  |  |  |  |  |  |  | 15.5 µM | 91.5 µM | 46.6 µM | Activity [9]: inactive; Activity [10]: inactive; Activity [11]: inactive; Activity [12]: inactive; Activity [13]: inactive; Activity [14]: inactive; Activity [15]: inactive; Activity [16]: inactive; Activity [17]: inactive; Activity [18]: inactive
3 | N#CC1=C(N)OC(c2c[nH]c3ccccc23)=C(C#N)C1c1ccc(F)cc1 (stereo not given) | 21 mm | 16 mm | 18 mm | 17 mm | 16.8 µg/mL (≈ 47.1 µM) | 20.3 µg/mL (≈ 57 µM) | 26.2 µg/mL (≈ 73.5 µM) | 20.1 µg/mL (≈ 56.4 µM) | 26.9% | 28.9% | 31.4% | 36.5% | 901.11 µg/mL (≈ 2530 µM) | 8.4% | 16.2% | 22.4% | 26.7% | 28 µM | > 100 µM | 52.4 µM | IC50 [18]: 960 µg/mL (≈ 2690 µM)
4 | N#CC1=C(N)OC(c2c[nH]c3ccccc23)=C(C#N)C1c1ccccc1F (stereo not given) | 19 mm | 14 mm | 15 mm | 15 mm | 23.4 µg/mL (≈ 65.7 µM) | 22.6 µg/mL (≈ 63.4 µM) | 27.4 µg/mL (≈ 76.9 µM) | 30.2 µg/mL (≈ 84.7 µM) |  |  |  |  |  |  |  |  |  | 22.8 µM | > 100 µM | 48.2 µM | Activity [9]: inactive; Activity [10]: inactive; Activity [11]: inactive; Activity [12]: inactive; Activity [13]: inactive; Activity [14]: inactive; Activity [15]: inactive; Activity [16]: inactive; Activity [17]: inactive; Activity [18]: inactive
5 | COc1ccc(C2C(C#N)=C(N)OC(c3c[nH]c4ccccc34)=C2C#N)cc1OC (stereo not given) | 15 mm | 16 mm | 17 mm | 17 mm | 31.8 µg/mL (≈ 79.8 µM) | 25.4 µg/mL (≈ 63.8 µM) | 26.7 µg/mL (≈ 67 µM) | 21.2 µg/mL (≈ 53.2 µM) | 55.8% | 57.9% | 59.1% | 62.9% | < 50 µg/mL | 14.5% | 19.1% | 26.1% | 28.1% | 20.6 µM | 72.1 µM | 37.4 µM | IC50 [18]: 867.28 µg/mL (≈ 2180 µM)

From ChEMBL document CHEMBL1221298, “InCl3 mediated one-pot multicomponent synthesis, anti-microbial, antioxidant and anticancer evaluation of 3-pyranyl indole derivatives” (Bioorg Med Chem Lett, 2010)
